# Source: PubChem (Sanford-Burnham Center for Chemical Genomics)
# SENP8 block-1: SENP8 (human) protease inhibition; hit rate 0.64% among 360,000; recombinant SENP8, Nedd8 substrate fluorescence; Q96LD8; AID 602440; inhibition, % at 20 µM; in the data active means inhibition mostly above about 40%, no sharp cut-off; inactive means mostly below about 27%
# Target sequence (Q96LD8 whole entry, looked up): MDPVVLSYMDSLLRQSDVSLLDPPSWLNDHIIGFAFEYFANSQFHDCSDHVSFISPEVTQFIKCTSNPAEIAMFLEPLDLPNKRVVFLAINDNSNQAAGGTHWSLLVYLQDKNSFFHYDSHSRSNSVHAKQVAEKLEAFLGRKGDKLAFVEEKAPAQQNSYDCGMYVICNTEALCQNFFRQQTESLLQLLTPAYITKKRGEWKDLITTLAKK
# SENP7 inh: blocks the human protease SENP7; inhibition, % at 5 µM; Q9BQF6; hit rate 1.5% among 330,000; recombinant SENP7, Z-RLRGG-aminoluciferin luminescence, 40 min;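 active means inhibition above about 50% at the single test dose, limit read from the data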;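 further: plate controls were DMSO with enzyme for no effect and no enzyme buffer wells for full effect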
# Target sequence (Q9BQF6 706-1050 limits assumed): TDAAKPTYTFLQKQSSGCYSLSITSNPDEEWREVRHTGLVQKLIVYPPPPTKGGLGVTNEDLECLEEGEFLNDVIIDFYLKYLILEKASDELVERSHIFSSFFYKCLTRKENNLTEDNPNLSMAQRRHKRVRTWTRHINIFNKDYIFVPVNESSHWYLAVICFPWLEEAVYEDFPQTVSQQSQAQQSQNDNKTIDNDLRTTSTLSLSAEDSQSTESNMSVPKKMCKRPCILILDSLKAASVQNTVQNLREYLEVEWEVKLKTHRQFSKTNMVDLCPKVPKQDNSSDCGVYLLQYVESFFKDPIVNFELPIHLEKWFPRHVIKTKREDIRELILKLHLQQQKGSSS
# UBC13 polyUb: blocks human UBC13 polyubiquitin chain formation; P61088; TR-FRET; inhibition, % at 20 µM; hit rate 0.47% among 330,000; in the data active means inhibition above about 45%, passing the limit was not always enough
# Target sequence (P61088 whole entry, looked up): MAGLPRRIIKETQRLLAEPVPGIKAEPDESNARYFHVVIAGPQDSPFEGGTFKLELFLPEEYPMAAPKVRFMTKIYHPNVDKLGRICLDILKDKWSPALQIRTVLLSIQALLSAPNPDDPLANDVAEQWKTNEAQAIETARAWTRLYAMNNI
# SENP6 inh: SENP6 protease inhibition. Q9GZR1. Recombinant SENP6 catalytic domain, aminoluciferin luminescence. inhibition, % at 10 µM. hit rate 1.8% among 330,000. AID 2599;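 active means inhibition above about 50% at the single tested dose, limit read from the data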;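 further: plate controls were DMSO wells with enzyme for no effect and DMSO wells lacking enzyme for full effect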
# Apaf-1 inh: inhibitors of human Apaf-1 apoptosome. reconstituted apoptosome caspase-3 activity, DEVD-Rh110 fluorescence. O14727. inhibition, % at 20 µM. hit rate 0.71% among 330,000. AID 489030; active means inhibition of at least 40% at 20 µM;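 further: plate controls were DMSO wells for no effect and DEVD-CHO caspase inhibitor wells for full effect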
#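 Material: biochemical Apaf-1 apoptosome reconstitution. Medium: Hepes buffer, pH 7.5. Also added: cytochrome c activation, bis-DEVD rhodamine 110 substrate. Timing: 30 min compound preincubation, 50 min activation, room temperature. Measured by: rhodamine 110 fluorescence at Ex 480/Em 540 nm.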
# SENP8 block-2: blocks the human protease SENP8 | AID 2540 | inhibition, % at 10 µM | purified SENP8, Z-RLRGG-aminoluciferin cleavage, luminescence | hit rate 1.2% among 330,000; in the data active means inhibition above about 50%
# SENP8 confirm: human SENP8 inhibition, confirmed; Recombinant SENP8, Z-RLRGG-aminoluciferin luminescence, 60 min; inhibition, % at 12.5 µM; shares compounds with SENP7 inh; hit rate 40% among 6,200;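 active means mean inhibition across replicates above about 50%, limit read from the data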
# SENP6 confirm: human SENP6 inhibition, confirmed | inhibition, % at 12.5 µM | recombinant SENP6, Z-RLRGG-aminoluciferin luminescence | hit rate 58% among 6,200 | shares compounds with SENP7 inh
# SENP7 confirm: human SENP7 inhibition, confirmed; shares compounds with SENP7 inh; recombinant SENP7, Z-RLRGG-aminoluciferin luminescence, 40 min; inhibition, % at 12.5 µM; hit rate 69% among 6,200; AID 488917
# Casp3 SENP sel: selectivity test for SENP inhibitors: human caspase-3 inhibition; shares compounds with SENP7 inh; purified caspase-3, Z-DEVD-aminoluciferin luminescence, 60 min; inhibition, % at 12.5 µM; hit rate 60% among 6,200; AID 488918;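 active means mean inhibition above about 50%, limit read from the data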;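 further: plate controls were enzyme with DMSO for no effect and wells without caspase-3 for full effect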
# SENP luc ctr: interferes with luciferase luminescence in SENP counter-screen. inhibition, % at 12.5 µM. shares compounds with SENP7 inh. Pre-incubated SENP8/Z-RLRGG-aminoluciferin, luciferase luminescence interference. hit rate 39% among 6,200. AID 488919;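 active means mean inhibition above about 50% when retested at one dose, limit read from the data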;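 further: plate controls were DMSO wells with completed reaction for no effect and substrate without enzyme for full effect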
# Starred values were filed as active, the others as inactive; · = no result shown. Hits are enriched below; roughly 3% of the tested compounds scored in any of these assays.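 How the source made its calls, unless noted: active means mean inhibition above about 50% in the one-dose retest (limit read from the data); inactive means the rest.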
SMILES,SENP8 block-1,SENP7 inh,UBC13 polyUb,SENP6 inh,Apaf-1 inh,SENP8 block-2,SENP8 confirm,SENP6 confirm,SENP7 confirm,Casp3 SENP sel,SENP luc ctr
COc1ccc(-c2noc(Cc3cccs3)n2)cc1,18.9,12.7,1.8,50.2*,-5.6,29.6,38.0,38.7,69.3*,27.8,28.3
COc1ccc(Cl)cc1Nc1nc(NCCO)nc(N2CCCC2)n1,1.6,-1.3,8.1,-16.5,13.9,-6.8,·,·,·,·,·
COc1cccc(C(=O)O/N=C(\N)c2ccccn2)c1OC,16.7,72.9*,-6.3,76.2*,4.0,58.5*,69.0*,68.3*,92.2*,92.5*,79.1*
COc1ccc(S(=O)(=O)N2CCCC(C(=O)NCC3CCCO3)C2)cc1OC (centres undefined),-4.3,4.2,0.5,0.5,-5.9,8.8,·,·,·,·,·
CC(C)[C@@H](CO)NC(=O)c1ccc2c3n(nc2c1)-c1ccccc1CO3,-123.2,49.6,11.8,84.2*,5.8,81.7*,91.1*,90.8*,98.4*,95.3*,62.5*
O=C1NC(=S)S/C1=C\c1ccc2ccccc2c1,18.1,9.6,-15.0,90.5*,12.9,87.8*,26.5,50.3*,37.6,23.6,20.7
COc1ccccc1OC(C)C(=O)Nc1ccccc1C(=O)NCc1cccnc1 (centres undefined),-0.1,-2.6,5.4,2.5,3.9,-9.7,·,·,·,·,·
Clc1ccc(-c2ccc(CNCc3ccccn3)o2)cc1,0.3,6.3,-1.2,-36.8,3.7,-10.9,·,·,·,·,·
O=C(Nc1nc2ccccc2[nH]1)c1ccc(F)cc1,1.6,92.6*,14.6,94.4*,0.6,78.7*,77.9*,83.6*,98.5*,93.8*,51.6*
COc1ccc(NC(=O)c2ccccc2F)cc1Cl,18.5,78.8*,4.1,80.7*,10.4,75.8*,83.4*,84.1*,92.4*,88.3*,20.7
O=C(O)CCN1C(=O)/C(=C\c2ccncc2)SC1=S,14.0,-1.1,-4.2,12.5,-11.9,13.2,·,·,·,·,·
Brc1ccc(/C=N/Nc2ccccc2)cc1,5.3,4.8,9.9,16.8,11.0,-16.4,·,·,·,·,·
O=[N+]([O-])c1cc(NCCO)c(N2CCCCCC2)c2nonc12,15.5,12.3,-74.8,56.0*,8.6,44.2,-2.1,2.1,-2.5,-3.0,-2.9
CCOc1ccc(-c2csc3ncn(-c4ccc(OC)cc4)c(=O)c23)cc1,-25.5,0.4,3.7,8.4,10.8,2.9,·,·,·,·,·
O=C(Nc1ccc(Cl)cn1)c1ccc(Oc2ccccc2)cc1,2.9,91.0*,-1.8,91.1*,12.9,90.0*,27.0,52.5*,57.8*,47.4,5.4
Cc1ccc(-c2nc3cc(N)ccc3o2)cc1,-259.8,89.6*,7.6,87.7*,-0.2,75.2*,2.4,85.9*,96.8*,82.5*,57.9*
O=C1C(C=Nc2ccc(F)cc2)=C(O)c2ccccc21,22.9,94.5*,-4.9,76.4*,13.1,73.6*,50.8*,53.5*,66.7*,66.1*,20.3
O=C(O/N=C1/CCCc2occc21)c1ccc(F)cc1,10.6,88.4*,11.9,87.3*,8.5,83.3*,36.6,87.9*,79.3*,65.8*,17.4
O=C(Nc1ccncc1)c1cc2ccccc2cc1O,-5.9,93.4*,-8.2,99.2*,37.2,95.8*,84.6*,99.0*,102.5*,97.3*,45.4
O=C(Cc1cccs1)N/N=C\c1ccc([N+](=O)[O-])s1,29.2,13.1,-7.3,33.8,4.5,8.6,·,·,·,·,·
COc1ccc(NC(=O)c2cc([N+](=O)[O-])ccc2O)cc1,29.0,99.7*,-4.5,99.6*,-2.9,95.5*,-24.9,101.3*,104.2*,100.1*,100.1*
CSCCC(NC(=O)OC(C)(C)C)C(=O)Oc1ccc2c(=O)c(-c3ccc4c(c3)OCCO4)coc2c1 (centres undefined),-208.0,48.0,-6.0,61.8*,1.6,32.9,13.8,18.2,57.6*,76.0*,13.1
COc1ccc(C(O)c2nc(-c3cccc4cccnc34)cs2)cc1 (centres undefined),-145.8,·,·,·,·,·,·,·,·,·,·
CCn1c(Cc2ccccc2)nnc1SC(C)C(=O)NC1CC1 (centres undefined),-1.6,2.8,-1.0,3.4,3.9,91.2*,-3.5,-4.3,-6.1,-2.4,-15.0
COc1ccc2nc(NC(=O)c3cc(C)oc3C)sc2c1,-83.1,101.2*,4.3,88.4*,1.7,89.9*,-19.5,93.5*,102.3*,95.5*,63.2*
SMILES,SENP8 block-1,SENP7 inh,UBC13 polyUb,SENP6 inh,Apaf-1 inh,SENP8 block-2,SENP8 confirm,SENP6 confirm,SENP7 confirm,Casp3 SENP sel,SENP luc ctr
Cc1ccc(NC(=O)c2ccc3c(c2)OCCO3)cc1S(=O)(=O)Nc1cccc(Cl)c1,3.1,8.0,1.6,4.5,9.9,0.3,·,·,·,·,·
COc1ccccc1NC(=O)CCSc1nc(C)cc(C)n1,-0.6,4.0,1.7,0.2,-2.1,0.7,·,·,·,·,·
Oc1cccc2ccc(/C=C/c3ccccc3Cl)nc12,-35.7,83.5*,-21.6,98.9*,16.3,88.3*,83.0*,90.1*,67.0*,85.5*,32.6
O=[N+]([O-])c1ccccc1COc1ccc(Cl)c2cccnc12,8.9,92.6*,-2.1,82.8*,-2.1,71.7*,50.5*,51.5*,72.7*,74.5*,15.8
Cc1[nH]c2ccccc2c1/C=N/n1cnnc1,6.6,-2.3,2.6,-12.3,1.2,-9.6,·,·,·,·,·
Cc1cccc(NC(=O)NC(=O)c2ccccc2)n1,10.5,53.7*,15.8,-7.9,-7.3,22.0,9.5,12.1,24.2,14.7,1.9
CC(=O)c1ccc(NC(=O)CCNC(=O)c2ccccc2Cl)cc1,3.4,-0.2,2.4,-7.1,0.3,1.0,·,·,·,·,·
c1ccc(OCc2nc3ccccc3s2)cc1,17.0,95.3*,-21.8,92.8*,11.6,87.6*,84.8*,95.6*,100.6*,91.2*,84.2*
O=c1oc2ccccc2cc1-c1nc2c(s1)CCCC2,-315.1,99.3*,11.9,47.8,3.3,94.0*,-3.8,44.4,100.3*,84.4*,12.0
Brc1ccccc1/C=N/Nc1ccc2ccccc2n1,-129.0,70.0*,-3.0,74.6*,14.2,48.6,40.8,77.8*,91.1*,53.0*,46.0
O=C(NCC1CC1)c1ccc2c3n(nc2c1)-c1ccccc1CO3,-224.4,68.1*,-6.2,82.3*,2.2,77.8*,83.0*,83.9*,98.1*,91.7*,80.0*
O=C(NC(=S)Nc1ccc2c(c1)OCCO2)c1ccccc1F,19.8,2.4,8.8,-23.6,4.1,-8.8,·,·,·,·,·
